The source made the active and inactive calls. Cut-off read from the data, not from the text of the source, unless noted: active = inhibition above about 30%; inactive = the rest.

These results are taken from PubChem BioAssay.

The nature of test [1]: Her2 expression decrease, cell viability multiplex – SKBR3 breast tumor cells, AlphaScreen, ATP viability, primary screen (AID 461;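 active = Her2 level under about 52% in both replicate screens, with viability over 70% of control, limit read from the data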;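 for Her2 level: lower value means less Her2 protein in the cells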;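 for viability: percent of carrier control wells set as 100% viability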). The note with it: SKBR3 Her2 protein level, 18-24 h, measured here: SKBR3 viability, ATP luminescence, at 10 µM.
Test [2] has as its target Receptor tyrosine-protein kinase erbB-2 (Homo sapiens) (UniProt P04626). Described as above. The note with it: 18-24 h, at 10 µM, stronger effect = lower value.
Test [3] in a line: reduced viability of SK-BR-3 breast cancer cells – cell-based, 24 h, human, pilot screen (AID 572;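 active = viability at or below 10% of carrier control in both of two separate runs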;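 note: compound exposure lasted between 18 and 24 h rather than exactly 24 h; 100% = carrier-treated control wells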). The note with it: SK-BR-3 viability, CellTiter-Glo luminescence, at 10 µM, stronger effect = lower value.
Test [4] can be described thus: HUVEC growth inhibition – cell-based, human, primary screen (AID 575;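 active = viability at or below 30% in both replicate assays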;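 note: 100% = median of untreated cell wells with 0.1% DMSO on each plate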). The note with it: HUVEC proliferation, CellTiter-Glo luminescence, 72 h; at 10 µM; stronger effect = lower value. Summed up: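 system = HUVEC primary cells | amount = 1250 cells/well | buffer or medium = supplemented EBM, 2% fetal bovine serum | dosing = single-point 10 µM, DMSO 0.1% final | times = 72 h compound incubation | detection = CTG luminescence | read-out = % viability relative to median vehicle-well signal on each plate | control set = vehicle and MePR control wells | format = collagen-coated 384-well format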
Background: ATP-based viability assays read luminescence as a measure of living cells.

A short description of test [5]: H69AR cell proliferation blockers – human, duplicate replicates, primary screen (AID 580;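 active = viability at or under a set limit in both replicates, limit being median viability minus 3 SD, cut at about 48% in these data, passing the limit was not always enough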;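 note: 100% = mean luminescence of untreated wells and 0% = no signal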). The note with it: H69AR lung tumor cells viability, ATP luminescence, 72 h; at 10 µM; stronger effect = lower value.
Test [6] can be described thus: MRP1 drug-resistance reversers in H69AR cells – cell-based, doxorubicin co-treatment, pilot screen (AID 601;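 active = viability loss from added drug above about 55%, and viability with drug at most 40%, in both replicates, limit read from the data, passing the limit was not always enough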). The note with it: CellTiter-Glo, 72 h, at 10 µM; for differential viability (reversal): stronger effect = higher value.
Test [7] in a line: yeast transport mutant growth inhibition pilot in 384-well plates, post-Golgi transport modulator project (AID 636; in the data active = inhibition above about 31%). The note with it: absorbance 615 nm, about 18 h, stronger effect = higher value.
A short description of test [8]: growth suppression of yeast trafficking mutant, preliminary HTS, modulators of trafficking downstream of Golgi apparatus project, 1536-format plate, OD 615 nm (AID 637). The note with it: yeast transport mutant growth, absorbance 615 nm, 18 h; stronger effect = higher value.
[9] abbreviates: H69AR cells + 2 uM doxorubicin, measured here: viability with 2 uM doxorubicin, stronger effect = lower value.
Setting [10] is: H69AR cells, compound alone cytotoxicity.

Sequence of Receptor tyrosine-protein kinase erbB-2 (Homo sapiens) (P04626 whole entry, looked up): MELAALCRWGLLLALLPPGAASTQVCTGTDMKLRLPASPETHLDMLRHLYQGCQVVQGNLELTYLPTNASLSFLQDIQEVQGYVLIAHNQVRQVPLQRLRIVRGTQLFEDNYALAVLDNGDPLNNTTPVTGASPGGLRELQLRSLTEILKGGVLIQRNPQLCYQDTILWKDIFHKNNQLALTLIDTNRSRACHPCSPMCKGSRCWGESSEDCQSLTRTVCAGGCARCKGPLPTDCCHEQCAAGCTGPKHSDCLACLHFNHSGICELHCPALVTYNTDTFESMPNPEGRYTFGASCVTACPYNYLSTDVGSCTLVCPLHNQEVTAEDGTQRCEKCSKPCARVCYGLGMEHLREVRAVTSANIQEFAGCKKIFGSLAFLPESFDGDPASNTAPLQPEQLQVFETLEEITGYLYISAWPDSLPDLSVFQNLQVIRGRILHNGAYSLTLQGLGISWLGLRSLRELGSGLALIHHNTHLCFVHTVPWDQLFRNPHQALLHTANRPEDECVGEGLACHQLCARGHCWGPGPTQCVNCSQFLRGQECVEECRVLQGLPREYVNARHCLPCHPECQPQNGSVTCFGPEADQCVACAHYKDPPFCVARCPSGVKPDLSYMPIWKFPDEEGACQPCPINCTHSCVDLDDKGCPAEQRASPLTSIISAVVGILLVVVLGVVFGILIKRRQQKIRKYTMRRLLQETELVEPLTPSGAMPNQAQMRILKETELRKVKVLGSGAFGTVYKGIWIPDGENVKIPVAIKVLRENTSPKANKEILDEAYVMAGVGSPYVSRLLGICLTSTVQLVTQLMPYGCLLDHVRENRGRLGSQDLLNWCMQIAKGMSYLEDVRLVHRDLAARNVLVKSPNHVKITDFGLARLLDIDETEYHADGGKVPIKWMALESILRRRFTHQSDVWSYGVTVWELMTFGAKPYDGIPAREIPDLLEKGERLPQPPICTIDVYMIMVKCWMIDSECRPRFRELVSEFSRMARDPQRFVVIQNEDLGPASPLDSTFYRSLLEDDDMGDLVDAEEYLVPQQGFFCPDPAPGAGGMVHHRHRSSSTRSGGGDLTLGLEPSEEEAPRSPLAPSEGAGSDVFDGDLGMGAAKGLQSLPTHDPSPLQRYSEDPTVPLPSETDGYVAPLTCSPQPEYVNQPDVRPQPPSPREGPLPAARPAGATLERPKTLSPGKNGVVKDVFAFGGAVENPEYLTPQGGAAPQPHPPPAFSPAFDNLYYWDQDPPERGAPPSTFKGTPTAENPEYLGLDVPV

`O=C1CC(N2CCOCC2)C(=O)N1c1ccc2c(c1)OCO2` (stereo not given): the viability – broadly, a read-out of living cells in per cent, often relative to untreated cells – in test [1] was 102%; in test [3] it was 102% (inactive); in test [4], 92% (inactive); in test [5], 104% (inactive); in test [6] (setting [9]), 108%; in test [6] (setting [10]) it was 104%. Moreover, the Her2 level in test [2] was 92.5% (inactive). In addition, the differential viability (reversal) in test [6] (H69AR cells + 2 uM doxorubicin) is -4.17% (inactive). The inhibition (in general, the relative decrease from the control value, in per cent) in test [7] was -2.11% (inactive); in test [8] it was 0.32% (inactive).
Turning to `Cc1nc2c(o1)CCc1ccccc1C2O` (stereo not given), the viability in test [1] is 96%; in test [3] it was 96% (inactive); in test [4], 93.9% (inactive); in test [5], 94.4% (inactive); in test [6] (setting [9]), 99.7%; in test [6] (setting [10]), 94.4%. In addition, in test [2], the Her2 level is 91% (inactive). Besides, the differential viability (reversal) in test [6] (H69AR cells + 2 uM doxorubicin) was -5.3% (inactive). Further, the inhibition in test [7] is -4% (inactive); in test [8], -2.95% (inactive).
As for `O=C(O)COc1ccc(Oc2ccccc2)cc1`, the viability in test [1] was 102%; in test [3], 102% (inactive); in test [4], 96.1% (inactive); in test [5], 109% (inactive); in test [6] (setting [9]) it was 96%; in test [6] (setting [10]), 109%. Further, the Her2 level in test [2] is 106% (inactive). In addition, the differential viability (reversal) in test [6] (H69AR cells + 2 uM doxorubicin) is 13.3% (inactive). For the same compound, the inhibition in test [7] was 0.26% (inactive); in test [8] it was -3.55% (inactive).
In the case of `CCOC(=O)Cc1nnc2c(Nc3ccc(C)cc3)nc3nonc3n12`, the viability was 97% in test [1]; 97% (inactive) in test [3]; 74.9% (inactive) in test [4]; 94% (inactive) in test [5]; 95.2% in test [6] (setting [9]); 94% in test [6] (setting [10]). Further, the Her2 level in test [2] is 76% (inactive). The differential viability (reversal) in test [6] (H69AR cells + 2 uM doxorubicin) is -1.2% (inactive). The figures for the inhibition in test [7] and in test [8] were -4% (inactive) and 7.7% (inactive), respectively.
On to `Cn1cnc(S(=O)(=O)NCc2cccs2)c1`, for which the viability in test [1] is 102%; in test [3], 102% (inactive); in test [4], 96.5% (inactive); in test [5], 95.5% (inactive); in test [6] (setting [9]) it was 87.8%; in test [6] (setting [10]), 95.5%. Moreover, in test [2], the Her2 level is 102% (inactive). Moreover, the differential viability (reversal) in test [6] (H69AR cells + 2 uM doxorubicin) is 7.67% (inactive). Further, the inhibition in test [7] is 0.68% (inactive); in test [8], -1.9% (inactive).
Take `O=C(c1cccs1)N1CCN=C1SCc1ccccc1`: the viability in test [1] was 120%; in test [3], 120% (inactive); in test [4], 60.8% (inactive); in test [5], 90.4% (inactive); in test [6] (setting [9]), 84.2%; in test [6] (setting [10]), 90.4%. For the same compound, the Her2 level in test [2] is 74.5% (inactive). In addition, the differential viability (reversal) in test [6] (H69AR cells + 2 uM doxorubicin) is 6.13% (inactive). Further, the inhibition in test [7] is 3.51% (inactive); in test [8], -0.66% (inactive).
For the compound `CCOC(=O)C1CCN(C(=O)C2CCN(S(=O)(=O)c3cc(Cl)ccc3Cl)CC2)CC1`, the viability is 92% in test [1]; 92% (inactive) in test [3]; 115% (inactive) in test [4]; 89.4% (inactive) in test [5]; 68.7% in test [6] (setting [9]); 89.4% in test [6] (setting [10]). The Her2 level in test [2] was 91% (inactive). Further, in test [6] (H69AR cells + 2 uM doxorubicin), the differential viability (reversal) was 20.7% (inactive). Also, the inhibition in test [7] is -5.07% (inactive); in test [8], 0.48% (inactive).
In the case of `COCCCNC(=O)c1ccccc1NS(=O)(=O)c1ccc(C)cc1`, the viability in test [1] was 91%; in test [3], 91% (inactive); in test [4], 92.1% (inactive); in test [5], 101% (inactive); in test [6] (setting [9]), 91.2%; in test [6] (setting [10]), 101%. Moreover, in test [2], the Her2 level was 98% (inactive). Besides, in test [6] (H69AR cells + 2 uM doxorubicin), the differential viability (reversal) is 9.35% (inactive). Besides, the inhibition was -4.27% (inactive) in test [7] and -5.24% (inactive) in test [8].
For `CCCC1CC(C)(C(=O)Cn2[nH]c(=O)ccc2=O)OC1=O` (stereo not given), the viability is 84% in test [1]; 84% (inactive) in test [3]; 105% (inactive) in test [4]; 91.8% (inactive) in test [5]; 95.4% in test [6] (setting [9]); 91.8% in test [6] (setting [10]). Besides, the Her2 level in test [2] was 95.5% (inactive). Also, in test [6] (H69AR cells + 2 uM doxorubicin), the differential viability (reversal) is -3.6% (inactive). Further, the inhibition in test [7] was -4% (inactive); in test [8] it was 5.08% (inactive).
Regarding `CC(Oc1ccc(Br)cc1)C(=O)N1CCc2ccccc21` (stereo not given), the viability was 85.5% in test [1]; 85.5% (inactive) in test [3]; 107% (inactive) in test [4]; 96.9% (inactive) in test [5]; 87.6% in test [6] (setting [9]); 96.9% in test [6] (setting [10]). Further, in test [2], the Her2 level was 96.5% (inactive). For the same compound, the differential viability (reversal) in test [6] (H69AR cells + 2 uM doxorubicin) is 9.3% (inactive). Moreover, the inhibition was -2.76% (inactive) in test [7] and -3.02% (inactive) in test [8].
For the compound `CCOC(=O)c1cc2c(=O)n3cccc(C)c3nc2n(Cc2ccco2)c1=NC(=O)c1cccnc1`, the viability in test [1] was 92.5%; in test [3], 92.5% (inactive); in test [4], 71.4% (inactive); in test [5], 80.7% (inactive); in test [6] (setting [9]), 72.4%; in test [6] (setting [10]) it was 80.7%. For the same compound, the Her2 level in test [2] was 82% (inactive). Moreover, in test [6] (H69AR cells + 2 uM doxorubicin), the differential viability (reversal) is 8.21% (inactive). For the same compound, the inhibition in test [7] was -1.71% (inactive); in test [8], 2.58% (inactive).
For `COC(=O)c1cc(Br)c(=O)n(-c2nccs2)c1`, the viability was 121% in test [1]; 121% (inactive) in test [3]; 107% (inactive) in test [4]; 96.5% (inactive) in test [5]; 87.2% in test [6] (setting [9]); 96.5% in test [6] (setting [10]). Further, the Her2 level in test [2] was 93.5% (inactive). Also, the differential viability (reversal) in test [6] (H69AR cells + 2 uM doxorubicin) is 9.32% (inactive). The inhibition was -4.27% (inactive) in test [7] and -6.39% (inactive) in test [8].
As for `O=C1CCCN1CCCNc1ncnc2c1[nH]c1ccc(Cl)cc12`, the viability in test [1] is 89%; in test [3], 89% (inactive); in test [4], 85.3% (inactive); in test [5] it was 80.9% (inactive); in test [6] (setting [9]), 77.8%; in test [6] (setting [10]), 80.9%. In addition, the Her2 level in test [2] was 81% (inactive). In addition, the differential viability (reversal) in test [6] (H69AR cells + 2 uM doxorubicin) is 3.12% (inactive). Also, the inhibition in test [7] is -7.6% (inactive); in test [8], -0.48% (inactive).
As to `CN1C(=O)CC(C(=O)Nc2ccc(F)cc2)SC1=Nc1ccc2c(c1)OCO2` (stereo not given), the viability was 88% in test [1]; 88% (inactive) in test [3]; 95% (inactive) in test [4]; 82.5% (inactive) in test [5]; 79.6% in test [6] (setting [9]); 82.5% in test [6] (setting [10]). The Her2 level in test [2] was 73% (inactive). For the same compound, the differential viability (reversal) in test [6] (H69AR cells + 2 uM doxorubicin) is 2.84% (inactive). Moreover, the values for the inhibition in test [7] and in test [8] were -7.16% (inactive) and 0.83% (inactive), respectively.
Turning to `CCc1ccccc1OCCCCCNCCO`, the viability in test [1] was 85.5%; in test [3] it was 85.5% (inactive); in test [4], 93.3% (inactive); in test [5], 81.8% (inactive); in test [6] (setting [9]), 87.4%; in test [6] (setting [10]), 81.8%. The Her2 level in test [2] is 91% (inactive). For the same compound, the differential viability (reversal) in test [6] (H69AR cells + 2 uM doxorubicin) was -5.63% (inactive). The results for the inhibition in test [7] and in test [8] were -2.05% (inactive) and -1.5% (inactive), respectively.
With `Cc1cc(Cl)ccc1OCCCC(=O)N1CCOCC1`, the viability in test [1] is 90%; in test [3], 90% (inactive); in test [4] it was 99.5% (inactive); in test [5], 87.7% (inactive); in test [6] (setting [9]), 87.6%; in test [6] (setting [10]), 87.7%. The Her2 level in test [2] is 92.5% (inactive). In addition, in test [6] (H69AR cells + 2 uM doxorubicin), the differential viability (reversal) was 0.08% (inactive). Besides, the inhibition in test [7] was -5.39% (inactive); in test [8], 11.2% (inactive).
